# Reference: ChEMBL document CHEMBL5724801, “EUbOPEN Chemogenomics Library - Multiplex” (2024)
# “And” between values parts separate entries of the source, which are not always exact repeats. Equal entries are not always repeated.
# Tested on: U2OS
# Assay: Multiplex assay against U2OS
# Assay type: toxicity, cell-based
# Settings: human
# Outline: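 Tubulin, mitochondrial-mass and membrane-permeability phenotypes are per cents of healthy-nucleus cells. Cells were gated by CellPathfinder machine learning into Hoechst high-intensity objects or normal cells, normal cells into healthy, pyknosed or fragmented nuclei, and pyknosed cells into mitotic or apoptotic. Before that, live cells stained at seeding with Hoechst33342, BioTracker Green Microtubule Cytoskeleton Dye, MitoTracker Red and Annexin V Alexa Fluor 680 were imaged on a CQ1 microscope at 37°C and 5% CO2 after compound addition.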
# [1] = 12 h, 1 µM, compound concentration 1 uM
# [2] = 12 h, 10 µM, compound concentration 10 uM
# [3] = 24 h, 1 µM, compound concentration 1 uM
# [4] = 24 h, 10 µM, compound concentration 10 uM
# [5] = 48 h, 1 µM, compound concentration 1 uM
# [6] = 48 h, 10 µM, compound concentration 10 uM
smiles,measurement,setting,value
COc1cc2nc(N3CCN(C(=O)COc4c(OC)cccc4C(C)C)CC3)nc(N)c2cc1OC.Cl.Cl,Population Apoptotic (%),[1],67% and 33%
same,Population Fragmented Nuclei (%),[1],21% and 10%
same,Population Healthy Nuclei (%),[1],66% and 84%
same,Population Hoechst High Intensity Objects (%),[1],3% and 2%
same,Population Membrane Permeable-Phenotype (%),[1],10%
same,Population Mitochondria Different-Phenotype (%),[1],5% and 6%
same,Population Mitotic Cells (%),[1],32% and 66%
same,Population Normal (%),[1],96% and 97%
same,Population Pyknosed Nuclei (%),[1],11% and 4%
same,Population Tubulin-Different-Phenotype (%),[1],6%
same,Total Cell Count,[1],256 and 136
same,Population Apoptotic (%),[2],55% and 66%
same,Population Fragmented Nuclei (%),[2],30% and 19%
same,Population Healthy Nuclei (%),[2],43% and 48%
same,Population Hoechst High Intensity Objects (%),[2],3% and 0%
same,Population Membrane Permeable-Phenotype (%),[2],60% and 54%
same,Population Mitochondria Different-Phenotype (%),[2],55% and 65%
same,Population Mitotic Cells (%),[2],44% and 33%
same,Population Normal (%),[2],96% and 99%
same,Population Pyknosed Nuclei (%),[2],25% and 32%
same,Population Tubulin-Different-Phenotype (%),[2],75% and 68%
same,Total Cell Count,[2],233 and 151
same,Population Apoptotic (%),[3],84% and 80%
same,Population Fragmented Nuclei (%),[3],21% and 15%
same,Population Healthy Nuclei (%),[3],67% and 77%
same,Population Hoechst High Intensity Objects (%),[3],3% and 0%
same,Population Membrane Permeable-Phenotype (%),[3],6% and 10%
same,Population Mitochondria Different-Phenotype (%),[3],8% and 7%
same,Population Mitotic Cells (%),[3],15% and 20%
same,Population Normal (%),[3],96% and 99%
same,Population Pyknosed Nuclei (%),[3],11% and 6%
same,Population Tubulin-Different-Phenotype (%),[3],4% and 5%
same,Total Cell Count,[3],297 and 154
same,Population Apoptotic (%),[4],76% and 87%
same,Population Fragmented Nuclei (%),[4],30% and 20%
same,Population Healthy Nuclei (%),[4],36% and 40%
same,Population Hoechst High Intensity Objects (%),[4],9% and 12%
same,Population Membrane Permeable-Phenotype (%),[4],40% and 49%
same,Population Mitochondria Different-Phenotype (%),[4],49% and 50%
same,Population Mitotic Cells (%),[4],24% and 12%
same,Population Normal (%),[4],90% and 87%
same,Population Pyknosed Nuclei (%),[4],33% and 39%
same,Population Tubulin-Different-Phenotype (%),[4],50% and 60%
same,Total Cell Count,[4],246 and 185
same,Population Apoptotic (%),[5],83% and 75%
same,Population Fragmented Nuclei (%),[5],20% and 16%
same,Population Healthy Nuclei (%),[5],70% and 72%
same,Population Hoechst High Intensity Objects (%),[5],2% and 3%
same,Population Membrane Permeable-Phenotype (%),[5],6% and 7%
same,Population Mitochondria Different-Phenotype (%),[5],6%
same,Population Mitotic Cells (%),[5],16% and 25%
same,Population Normal (%),[5],97% and 96%
same,Population Pyknosed Nuclei (%),[5],8% and 11%
same,Population Tubulin-Different-Phenotype (%),[5],4% and 6%
same,Total Cell Count,[5],441 and 225
same,Population Apoptotic (%),[6],88% and 93%
same,Population Fragmented Nuclei (%),[6],40% and 24%
same,Population Healthy Nuclei (%),[6],21% and 23%
same,Population Hoechst High Intensity Objects (%),[6],31% and 32%
same,Population Membrane Permeable-Phenotype (%),[6],13% and 27%
same,Population Mitochondria Different-Phenotype (%),[6],30% and 10%
same,Population Mitotic Cells (%),[6],11% and 6%
same,Population Normal (%),[6],68% and 67%
same,Population Pyknosed Nuclei (%),[6],38% and 51%
same,Population Tubulin-Different-Phenotype (%),[6],13% and 24%
same,Total Cell Count,[6],296 and 180
